According to PubChem BioAssay:
The source made the active and inactive calls.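 How the source made its calls, unless noted: active means a full or partial loss of lipid-probe fluorescence in the fish gall bladder, intestine or both, judged by eye; inactive means no fluorescence loss, or compound toxic to the fish.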

What was measured:
[1] = inhibitors of TNFa-induced NFkB p65 translocation, primary screen, imaging, HUVEC, MLSMR starter and 10KST1 sets (AID 438;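 active means inhibition above 20% together with a positive visual image hit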;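 further: compound added about 3h40 before a 20 min TNFalpha stimulation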;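 on inhibition: signal is the nuclear over cytoplasmic p65 intensity ratio per well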); settings: HUVEC TNFa-induced p65 nuclear translocation; cell count: measured here: nuclei count (cytotoxicity indicator), at 2.08 µM; inhibition: at 2 µM, stronger effect = higher value, 0% TNFa-plus-vehicle, 100% no-TNFa wells
[2] = inhibitors of E-selectin induction by TNFa, primary screen, imaging, HUVEC, immunofluorescence, MLSMR starter and 10KST1 sets (AID 487;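 active means visually confirmed hit in the image check and inhibition above 20%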;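 on inhibition: signal is fraction of cell area covered by stained E-selectin grains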;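 on nuclei count: 100% = median nuclei count of all wells on the same plate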); settings: HUVEC TNFalpha-induced E-selectin immunofluorescence imaging, at 2 µM; inhibition: stronger effect = higher value; nuclei count: measured here: cell number, toxicity
[3] = DUSP6 inhibitors restoring Erk phosphorylation by chemical complementation, primary imaging in DUSP6-transfected HeLa (AID 609;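 active means compounds giving at least 50% inhibition in the cell-based MKP-3 phosphatase rescue imaging test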;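 on inhibition: phospho-Erk level distribution per well compared with pooled transfected vehicle control wells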); settings: HeLa MKP-3 transfected, phospho-Erk imaging KS statistic, at 10 µM, cells stimulated with TPA for 15 min
[4] = target: Dual specificity protein phosphatase 6 (Homo sapiens) (UniProt Q16828); assay: as above; settings: HeLa MKP-3 transfected, phospho-Erk imaging KS statistic; at 10 µM; stronger effect = higher value; cells stimulated with TPA for 15 min
Sequence of Dual specificity protein phosphatase 6 (Homo sapiens) (Q16828 whole entry, looked up): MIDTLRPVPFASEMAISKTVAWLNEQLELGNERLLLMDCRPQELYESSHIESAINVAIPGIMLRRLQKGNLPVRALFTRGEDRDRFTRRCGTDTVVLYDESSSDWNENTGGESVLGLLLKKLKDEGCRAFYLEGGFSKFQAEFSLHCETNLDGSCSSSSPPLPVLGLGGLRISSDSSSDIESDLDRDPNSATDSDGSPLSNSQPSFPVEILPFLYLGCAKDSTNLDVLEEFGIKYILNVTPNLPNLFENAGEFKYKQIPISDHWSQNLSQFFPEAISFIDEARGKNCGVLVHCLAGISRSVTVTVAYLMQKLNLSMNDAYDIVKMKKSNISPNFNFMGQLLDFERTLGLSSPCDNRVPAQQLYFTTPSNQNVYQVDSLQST

[5] = target: Voltage-gated potassium channel subunit beta-2 (Rattus norvegicus) (UniProt P62483); assay: KvBeta enzyme negative modulators, primary screen, biochemical, NADPH fluorescence (AID 622;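 active means fluorescence slope higher than the sample average by over 3 SD, cut at about -0.22 in these data, passing the limit was not always enough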;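 further: slope of raw intensity against log time taken from 70 to 1610 s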); settings: recombinant KvBeta, 4-cyanobenzaldehyde reduction, at 10 µM, stronger effect = higher value
Sequence of Voltage-gated potassium channel subunit beta-2 (Rattus norvegicus) (P62483 whole entry, looked up): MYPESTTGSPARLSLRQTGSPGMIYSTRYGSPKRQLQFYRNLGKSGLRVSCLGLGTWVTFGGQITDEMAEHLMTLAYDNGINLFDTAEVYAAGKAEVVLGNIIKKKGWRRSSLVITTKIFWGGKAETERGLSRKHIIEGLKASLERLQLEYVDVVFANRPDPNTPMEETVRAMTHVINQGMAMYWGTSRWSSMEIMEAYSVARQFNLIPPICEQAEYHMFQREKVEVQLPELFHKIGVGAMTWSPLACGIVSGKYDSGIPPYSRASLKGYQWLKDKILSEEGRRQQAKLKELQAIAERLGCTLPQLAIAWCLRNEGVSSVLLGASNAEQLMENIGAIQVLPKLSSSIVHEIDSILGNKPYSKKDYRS

[6] = target: Voltage-gated potassium channel subunit beta-2 (Rattus norvegicus) (UniProt P62483); assay: KvBeta positive modulators, primary screen, biochemical, NADPH fluorescence (AID 623;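 active means NADPH fluorescence slope more negative than the mean of all samples by about 3 SD, 99.7% confidence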;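 further: fluorescence intensity change per second fitted from 20 to 320 s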); settings: Recombinant KvBeta, NADPH fluorescence decrease slope, 10 min; at 10 µM; stronger effect = lower value
[7] = target: Muscarinic acetylcholine receptor M4 (Homo sapiens) (UniProt P08173); assay: compounds altering M4/GIRK thallium flux, either direction, primary screen, M4 allosteric agonist project, cell-based, HEK293 M4/GIRK, BTC-AM (AID 625;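 active means fluorescence slope after compound addition differing from the mean of all tested samples at 99.7% confidence, mostly higher but some lower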;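 further: thallium influx through GIRK channels coupled to M4 in HEK293 cells with BTC-AM dye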); settings: at 10 µM, actives lie on both sides
Sequence of Muscarinic acetylcholine receptor M4 (Homo sapiens) (P08173 whole entry, looked up): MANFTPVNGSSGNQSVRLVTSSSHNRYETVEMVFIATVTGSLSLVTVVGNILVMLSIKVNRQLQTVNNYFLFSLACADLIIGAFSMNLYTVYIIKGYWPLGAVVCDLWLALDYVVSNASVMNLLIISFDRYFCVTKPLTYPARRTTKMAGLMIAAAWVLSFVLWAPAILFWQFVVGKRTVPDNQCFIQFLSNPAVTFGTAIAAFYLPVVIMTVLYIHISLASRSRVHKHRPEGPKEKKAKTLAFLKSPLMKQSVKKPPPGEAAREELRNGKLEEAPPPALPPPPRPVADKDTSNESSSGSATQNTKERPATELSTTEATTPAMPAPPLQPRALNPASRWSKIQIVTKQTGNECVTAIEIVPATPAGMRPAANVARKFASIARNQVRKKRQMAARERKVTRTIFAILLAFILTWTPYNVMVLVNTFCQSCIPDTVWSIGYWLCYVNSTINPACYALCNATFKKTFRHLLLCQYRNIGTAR
Summary of the method: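 Material – HEK293 cells with M4 receptor and GIRK channels · Buffer or medium – pH 7.3 thallium assay buffer · Doses – one dose, 10 µM final · Timing – cells overnight at 37 °C, BTC-AM loading 1 h, reads 2 min total · Measured by – kinetic fluorescence with BTC-AM dye · Controls – carbachol and DMSO controls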

[8] = inhibitors of larval lipid processing in zebrafish, primary screen, whole organism, PED6 fluorescence, gall bladder and intestine (AID 686); settings: Zebrafish larvae PED6 lipid processing, fluorescence scoring; screened at 20 µM (by protocol);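 further: larvae 5 to 7 days old with five fish per well; signal comes from phospholipase A2 cleavage of quenched PED6 carried via bile; overnight exposure to compound and PED6 before scoring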
Summary of the method: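 system = live zebrafish larvae aged 5-7 days, whole organism | probe or stimulus = ingested quenched lipid PED6 at 100 nM | doses = 20 µM single dose | timing = overnight exposure | detection = fluorescence microscopy with visual scoring of gall bladder and intestine | read-out = visual per-well fluorescence inhibition score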

[9] = inhibitors of Chlamydomonas gravitaxis, primary screen, whole organism, Chlamydomonas reinhardtii, WT vs cilia-less mutant, absorbance, 96-well (AID 463189;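 active means inhibition at or above 50% relative to wild type and mutant plate controls; inactive means inhibition below 50%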;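 further: 0% = wild type cc124 cells in DMSO and 100% = ciliumless bld1 mutant cells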); settings: OD600 absorbance, 2 days, at 10 µM, stronger effect = higher value
[10] = measured here: cell density z-score
[11] = measured here: nuclear c-Myc green intensity z-score
[12] = measured here: nuclear pErk red intensity z-score, stronger effect = higher value

| SMILES | cell count [1] | inhibition [1] | inhibition [2] | nuclei count [2] [%] | z-score [3, 10] | z-score [3, 11] | z-score [3, 12] | inhibition [4] | fluorescence slope [5] | NADPH fluorescence slope [6] | fluorescence slope [7] | outcome [8] | inhibition [9] |
| --- | --- | --- | --- | --- | --- | --- | --- | --- | --- | --- | --- | --- | --- |
| CCC(=O)Nc1cccc(-c2nnc(SCC(=O)NCc3ccco3)n2C)c1 | 615 | -0.2% (inactive) | 47.2% (inactive) | 92.3 | 1.47 | -0.507 | -1.13 | 18.4% (inactive) | -0.51 (inactive) | -4e-05 (inactive) | 0.00589 (inactive) | inactive | -16.4% (inactive) |
| CC1(C(=O)CSc2n[nH]c(-c3ccccc3Cl)n2)CCC(=O)O1 (centres undefined) | 640 | -3.4% (inactive) | -44.5% (inactive) | 144 | 1.47 | -0.819 | -0.432 | -2.47% (inactive) | -0.482 (inactive) | -7.8e-05 (inactive) | 0.0054 (inactive) | inactive | 3.93% (inactive) |
| CCCCc1nc(N2CCOCC2)c(C#N)c2c1COC(C)(C)C2 | 530 | -4.2% (inactive) | -202% (inactive) | 149 | 1.13 | -0.937 | -0.238 | 15.4% (inactive) | -0.458 (inactive) | -6.7e-05 (inactive) | 0.00404 (inactive) | inactive | 1.03% (inactive) |
| CCOC(=O)NC(Nc1sc2c(c1C(N)=O)CCCC2)(C(=O)OCC)C(F)(F)F (centres undefined) | 707 | -5.7% (inactive) | -51.4% (inactive) | 144 | 0.203 | -0.663 | 1.92 | 16.5% (inactive) | -0.448 (inactive) | -1.9e-05 (inactive) | 0.00659 (inactive) | inactive | 1.44% (inactive) |
| COc1ccc(CC(=O)Nc2cccc(-c3nnc(-c4ccco4)o3)c2)cc1 | 671 | -0.9% (inactive) | 6.2% (inactive) | 177 | -0.286 | 1.67 | 1.63 | -15.1% (inactive) | -0.475 (inactive) | -8e-05 (inactive) | 0.00587 (inactive) | inactive | 0.83% (inactive) |
| CC1(C(=O)CSc2ncn[nH]2)CCC(=O)O1 (centres undefined) | 643 | 19.2% (inactive) | 21.4% (inactive) | 93.2 | -1.6 | 1.61 | 0.596 | 7.21% (inactive) | -0.544 (inactive) | -5.7e-05 (inactive) | 0.00624 (inactive) | inactive | 29.1% (inactive) |
| N#Cc1nc(-c2cccs2)oc1NCc1ccccc1 | 712 | 0.5% (inactive) | -23.3% (inactive) | 148 | 0.919 | 1.11 | 0.281 | -7.67% (inactive) | -0.329 (inactive) | -2.5e-05 (inactive) | 0.00659 (inactive) | inactive | 7.94% (inactive) |
| CC1CCN(c2[nH]c(=S)c(C#N)c3c2CCCC3)CC1 | 383 | -5.9% (inactive) | -5.3% (inactive) | 140 | 0.378 | -0.606 | 1.46 | 1.42% (inactive) | -0.469 (inactive) | -0.000131 (inactive) | 0.00501 (inactive) | inactive | 19.3% (inactive) |
| O=C(CC(c1ccc(F)cc1)c1ccco1)N1CCCC1 (centres undefined) | 494 | -4% (inactive) | -36.9% (inactive) | 182 | -0.749 | 0.895 | -0.708 | 9.91% (inactive) | -0.404 (inactive) | -1.7e-05 (inactive) | 0.00541 (inactive) | inactive | -1.73% (inactive) |
| CC(NC(=O)c1ccc(=O)oc1)c1ccccc1 (centres undefined) | 544 | 4.1% (inactive) | 56.8% (inactive) | 167 | -0.00091 | 1.16 | 1.91 | 13.9% (inactive) | -0.409 (inactive) | -5.3e-05 (inactive) | 0.00521 (inactive) | inactive | 6.14% (inactive) |
| CCOC(=O)Oc1ccc2c(c1)C(C)=CC(C)(C)N2C(=O)OCC | 618 | 2.2% (inactive) | -42% (inactive) | 115 | 1.01 | 0.72 | 0.465 | -13.3% (inactive) | -0.433 (inactive) | -4.7e-05 (inactive) | 0.00572 (inactive) | inactive | -7.72% (inactive) |
| COc1cccc(-c2nc(N3CCCCC3C)c3ccccc3n2)c1O (centres undefined) | 676 | 1% (inactive) | 32.7% (inactive) | 154 | -0.111 | 1.23 | 0.615 | -5.62% (inactive) | -0.465 (inactive) | -7.5e-05 (inactive) | 0.0038 (inactive) | inactive; toxic | 9.9% (inactive) |
| Cc1nc(N2CCN(C(=O)c3ccc(Cl)cc3)CC2)c(C#N)c2c1COC(C)(C)C2 | 522 | 8.1% (inactive) | 7% (inactive) | 95.8 | -0.225 | -0.286 | 0.404 | 1.98% (inactive) | -0.335 (inactive) | -2.3e-05 (inactive) | 0.00518 (inactive) | inactive | 129% (active) |
